Laboratory results published in ChEMBL document CHEMBL1152138, “Clubbed [1,2,3] triazoles by fluorine benzimidazole: a novel approach to H37Rv inhibitors as a potential treatment for tuberculosis” (Bioorg Med Chem Lett, 2008).
In brackets after ≈: the same amount, converted by molar mass. Several values for one entry are separate records, joined by “and”; a condition that tells them apart may be missing. Identical values can stand only once.

What was measured:
[1] = test system: Mycobacterium tuberculosis; experiment: Antitubercular activity against Mycobacterium tuberculosis H37Rv ATCC 27294 by microplate alamar blue assay; format: functional
Outline: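 Compounds active in the primary screen were retested at lower concentrations against H37Rv by Microplate Alamar Blue Assay. MIC taken as the lowest concentration giving a 95% reduction in fluorescence relative to controls. Rifampin used as reference.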

Salmonella typhi = experiment: Antimicrobial activity against Salmonella typhosa after 24 hrs by well diffusion method; format: functional, Salmonella enterica subsp. enterica serovar Typhi
Outline: (§1)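 Well diffusion on nutrient agar. 10 mm wells cut with a sterile cork borer. Plates swab-inoculated from a 24 h bacterial subculture in nutrient broth. Compounds dissolved in chloroform and added to wells at 50 and 100 µM. Gentamycin used as standard. % inhibition derived from inhibition zone diameter.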

[2] = Cytotoxicity against african green monkey Vero C1008 cells at 6.25 to 50 ug/mL by neutral-red uptake assay; format: cell-based; details: chlorocebus sabaeus
Outline: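 Vero C-1008 cells exposed to compounds at 6.25–50 µg/mL. Cytotoxicity read out by neutral red uptake.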

Staphylococcus aureus = experiment: Antimicrobial activity against Staphylococcus aureus after 24 hrs by well diffusion method; format: functional; outline: as §1
Pseudomonas aeruginosa = experiment: Antimicrobial activity against Pseudomonas aeruginosa after 24 hrs by well diffusion method; format: functional; outline: as §1
Escherichia coli = experiment: Antimicrobial activity against Escherichia coli after 24 hrs by well diffusion method; format: functional; outline: as §1
[3] = test system: Mycobacterium tuberculosis; experiment: Antitubercular activity against Mycobacterium tuberculosis H37Rv ATCC 27294 at 6.25 ug/mL by microplate alamar blue assay; format: functional; details: read-out: GI
Outline: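 Primary screen against M. tuberculosis H37Rv (ATCC 27294) at a single concentration of 6.25 µg/mL. Broth microdilution Microplate Alamar Blue Assay in BACTEC 12B medium. Fluorescent compounds were instead run in the BACTEC 460 radiometric system. Percent growth inhibition reported; >95% counted as active. Rifampin used as reference.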

## COc1ccccc1-n1cc(Cn2c(-c3cccc(F)c3)nc3ccccc32)nn1
[1]
  MIC: > 6.25 µg/mL
Salmonella typhi
  inhibition zone (IZ): 23 mm
[2]
  Activity: Non-toxic
Staphylococcus aureus
  inhibition zone (IZ): 21 mm
Pseudomonas aeruginosa
  inhibition zone (IZ): 24 mm
Escherichia coli
  inhibition zone (IZ): 19 mm

## Fc1cccc(-c2nc3ccccc3n2Cc2cn(-c3ccc(F)cc3F)nn2)c1
[1]
  MIC: 0.32 µM and > 6.25 µg/mL
Salmonella typhi
  inhibition zone (IZ): 31 mm
[2]
  Activity: Non-toxic
[3]
  inhibition of growth at 6.25 µg/mL: 96%
Staphylococcus aureus
  inhibition zone (IZ): 33 mm
Pseudomonas aeruginosa
  inhibition zone (IZ): 34 mm
Escherichia coli
  inhibition zone (IZ): 32 mm

## Cc1ccc(-n2cc(Cn3c(-c4cccc(F)c4)nc4ccccc43)nn2)cc1
[1]
  MIC: > 12.5 µg/mL
Salmonella typhi
  inhibition zone (IZ): 17 mm
[2]
  Activity: Non-toxic
Staphylococcus aureus
  inhibition zone (IZ): 18 mm
Pseudomonas aeruginosa
  inhibition zone (IZ): 20 mm
Escherichia coli
  inhibition zone (IZ): 19 mm

## CO[C@H]1/C=C/O[C@@]2(C)Oc3c(C)c(O)c4c(O)c(c(/C=N/N5CCN(C)CC5)c(O)c4c3C2=O)NC(=O)/C(C)=C\C=C\[C@H](C)[C@H](O)[C@@H](C)[C@@H](O)[C@@H](C)[C@H](OC(C)=O)[C@@H]1C [RIFAMPIN]
[1]
  MIC: 0.015 µg/mL (≈ 0.0182 µM)

## Fc1cccc(-c2nc3ccccc3n2Cc2cn(-c3ccc(F)c(F)c3)nn2)c1
[1]
  MIC: 0.34 µM and > 6.25 µg/mL
Salmonella typhi
  inhibition zone (IZ): 29 mm
[2]
  Activity: Non-toxic
[3]
  inhibition of growth at 6.25 µg/mL: 96%
Staphylococcus aureus
  inhibition zone (IZ): 32 mm
Pseudomonas aeruginosa
  inhibition zone (IZ): 31 mm
Escherichia coli
  inhibition zone (IZ): 30 mm

## Fc1cccc(-c2nc3ccccc3n2Cc2cn(-c3ccccc3)nn2)c1
[1]
  MIC: > 6.25 µg/mL
Salmonella typhi
  inhibition zone (IZ): 18 mm
[2]
  Activity: Non-toxic
Staphylococcus aureus
  inhibition zone (IZ): 26 mm
Pseudomonas aeruginosa
  inhibition zone (IZ): 28 mm
Escherichia coli
  inhibition zone (IZ): 17 mm

## GENTAMICIN
Salmonella typhi; Salmonella enterica subsp. enterica serovar Typhi
  inhibition zone (IZ): 30 mm

## Fc1cccc(-c2nc3ccccc3n2Cc2cn(-c3ccc(F)c(F)c3F)nn2)c1
[1]
  MIC: > 6.25 µg/mL
Salmonella typhi
  inhibition zone (IZ): 30 mm
[2]
  Activity: Non-toxic
Staphylococcus aureus
  inhibition zone (IZ): 31 mm
Pseudomonas aeruginosa
  inhibition zone (IZ): 33 mm
Escherichia coli
  inhibition zone (IZ): 29 mm

## Fc1cccc(-c2nc3ccccc3n2Cc2cn(-c3ccc(C(F)(F)F)cc3)nn2)c1
[1]
  MIC: > 6.25 µg/mL
Salmonella typhi
  inhibition zone (IZ): 18 mm
[2]
  Activity: Non-toxic
Staphylococcus aureus
  inhibition zone (IZ): 18 mm
Pseudomonas aeruginosa
  inhibition zone (IZ): 13 mm
Escherichia coli
  inhibition zone (IZ): 21 mm

## COc1ccc(-n2cc(Cn3c(-c4cccc(F)c4)nc4ccccc43)nn2)cc1
[1]
  MIC: 6.25 µM and > 6.25 µg/mL
Salmonella typhi
  inhibition zone (IZ): 21 mm
[2]
  Activity: Non-toxic
[3]
  inhibition of growth at 6.25 µg/mL: 96%
Staphylococcus aureus
  inhibition zone (IZ): 20 mm
Pseudomonas aeruginosa
  inhibition zone (IZ): 26 mm
Escherichia coli
  inhibition zone (IZ): 18 mm

## Cc1ccccc1-n1cc(Cn2c(-c3cccc(F)c3)nc3ccccc32)nn1
[1]
  MIC: > 12.5 µg/mL
Salmonella typhi
  inhibition zone (IZ): 17 mm
[2]
  Activity: Non-toxic
Staphylococcus aureus
  inhibition zone (IZ): 16 mm
Pseudomonas aeruginosa
  inhibition zone (IZ): 19 mm
Escherichia coli
  inhibition zone (IZ): 14 mm

## Cc1ccc(-n2cc(Cn3c(-c4cccc(F)c4)nc4ccccc43)nn2)c(F)c1
[1]
  MIC: 3.13 µM and > 6.25 µg/mL
Salmonella typhi
  inhibition zone (IZ): 18 mm
[2]
  Activity: Non-toxic
[3]
  inhibition of growth at 6.25 µg/mL: 96%
Staphylococcus aureus
  inhibition zone (IZ): 18 mm
Pseudomonas aeruginosa
  inhibition zone (IZ): 13 mm
Escherichia coli
  inhibition zone (IZ): 21 mm

## Fc1ccc(-n2cc(Cn3c(-c4cccc(F)c4)nc4ccccc43)nn2)cc1
[1]
  MIC: 0.58 µM and > 6.25 µg/mL
Salmonella typhi
  inhibition zone (IZ): 19 mm
[2]
  Activity: Non-toxic
[3]
  inhibition of growth at 6.25 µg/mL: 96%
Staphylococcus aureus
  inhibition zone (IZ): 26 mm
Pseudomonas aeruginosa
  inhibition zone (IZ): 19 mm
Escherichia coli
  inhibition zone (IZ): 20 mm
